Compounds with a hit are over-represented: about 3.8% of the library has one in this group of screens.
MrgX1 antag: blocks BAM8-22 activation of human MrgX1 receptor. MRGX1-HEK293 calcium flux, Fluo-4, BAM8-22 antagonism; stronger effect = lower value. B-score at 10 µM. actives 1.3% (n = 310,000);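 active = calcium-response B-score plate-corrected more than 3 library SD below zero, starting fluorescence within 5 deviations, no agonist response on first addition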;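 note: peak minus trough fluorescence over baseline after final BAM8-22 challenge near maximal dose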
Target sequence (Q96LB2 whole entry, looked up): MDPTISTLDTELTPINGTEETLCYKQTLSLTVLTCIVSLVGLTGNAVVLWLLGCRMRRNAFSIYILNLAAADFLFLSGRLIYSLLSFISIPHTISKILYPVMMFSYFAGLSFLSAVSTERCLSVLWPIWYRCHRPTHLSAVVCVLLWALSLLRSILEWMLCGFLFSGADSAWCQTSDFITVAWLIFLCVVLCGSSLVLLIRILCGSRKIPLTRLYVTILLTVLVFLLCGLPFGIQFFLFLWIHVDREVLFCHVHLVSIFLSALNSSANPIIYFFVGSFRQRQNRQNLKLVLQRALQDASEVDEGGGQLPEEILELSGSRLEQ
RGS4 inh: human RGS4 inhibition. P49798. HEK293 M3R/RGS4 inducible, Fluo-4 calcium flux; stronger effect = higher value; triggered by carbachol at its EC20. B-score at 10 µM. actives 0.45% (n = 310,000). AID 463165;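 active = B-score, a plate-corrected calcium signal, over three deviations above library mean, with baseline fluorescence within five deviations of library mean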;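 note: RGS4 expression induced by doxycycline in cells with stable M3 receptor; B-score is computed from the integrated fluorescence ratio over baseline after carbachol; higher B-score means a larger calcium signal and so more RGS4 inhibition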
Target sequence (P49798 whole entry, looked up): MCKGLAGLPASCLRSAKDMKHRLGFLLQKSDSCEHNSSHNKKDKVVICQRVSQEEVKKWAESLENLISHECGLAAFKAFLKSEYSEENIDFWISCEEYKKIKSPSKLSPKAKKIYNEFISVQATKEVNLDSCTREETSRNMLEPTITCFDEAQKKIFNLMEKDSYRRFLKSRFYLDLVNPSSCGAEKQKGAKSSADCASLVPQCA
MrgX1 PAM: human MrgX1 positive allosteric modulation, primary screen | Q96LB2 | MrgX1-HEK293, Fluo-4 calcium flux, FDSS; stronger effect = higher value | B-score at 10 µM | AID 588675 | actives 0.63% (n = 310,000);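 active = plate-corrected calcium response at least 3 library SD above typical, normal starting fluorescence, not activating the receptor alone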;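 note: compound read alongside a low EC10 to EC30 dose of BAM8-22 agonist; peak minus trough fluorescence over baseline measured at the second addition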
RGS4 act: RGS4 potentiation or activation. HEK293 M3R/inducible RGS4, carbachol calcium flux Fluo4; stronger effect = lower value. B-score at 10 µM. actives 0.92% (n = 310,000). AID 463111;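 active = B-score of the integrated calcium signal more than 4 SD below the library mean, with starting fluorescence not abnormally high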;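 note: negative B-score means reduced calcium response which marks RGS4 activation or potentiation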
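Material: M3R-expressing HEK293 line, RGS4 induced by doxycycline | Schedule: Overnight RGS4 induction, 30 min dye load 37 °C, 20 min compound RT | Measured by: Fluo4 fluorescence kinetic imaging of calcium | Read-out: Integrated calcium ratio converted to B score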
MrgX1 agonist: human MrgX1 receptor agonism, primary screen | Q96LB2 | MrgX1-HEK293 cells, Fluo-4 calcium fluorescence, agonist mode; stronger effect = higher value | B-score at 10 µM | actives 0.44% (n = 310,000);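 active = calcium response B-score plate-corrected fluorescence ratio at least 3 library SD, with starting fluorescence B-score inside 5 SD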
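Assay system: MrgX1-expressing HEK293 cells / Amount: fifteen thousand cells per well / Doses: test compound in the initial addition of three / Timing: cells plated overnight, dye loaded 0.5 h 37 °C, 0.5 h room temperature / Technique: kinetic calcium dye fluorescence, Fluo-4 NW / Control set: positive and negative controls per plate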
Hep lipid drop: hepatic lipid droplet formation modulation; AML12 mouse hepatocytes, oleate lipid droplets, BODIPY imaging; inhibition, % at 6.5 µM; actives 0.4% (n = 240,000);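 active = lipid droplet intensity inhibited by at least 50%, with more than 500 cells counted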
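Test system: AML12 mouse liver cells; schedule: overnight exposure; technique: high-content imaging of BODIPY-stained droplets and DAPI nuclei; read-out: % inhibition of corrected integrated BODIPY droplet signal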
Hep lipid conf: hepatic lipid droplet formation inhibition, confirmed | shares compounds with Hep lipid drop | AML12 mouse hepatocytes, BODIPY lipid droplet imaging; droplets induced with 100 µM oleic acid | inhibition, % at 5.2 µM | actives 65% (n = 870);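 active = inhibition of lipid droplet metric at least 50%, with more than 300 cells in each of four replicates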
AML12 cytotox: AML12 hepatocyte cytotoxicity (counter-screen) | shares compounds with Hep lipid drop | AML12 mouse hepatocytes, DAPI nuclear morphology cytotoxicity imaging; stronger effect = higher value; cells fed 100 µM oleate overnight | z-score at 5 µM | actives 3% (n = 870); in the data active = z-score above about 6.3;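 note: compound exposure lasted overnight at 37 °C before fixation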
AML12 tox ATP: confirmation of cytotoxicity in AML12 mouse hepatocytes | cytotoxicity, % at 50 µM | 530 tested, under 10 active | AML12 mouse hepatocyte viability, ATP luminescence; cells loaded with 100 µM oleic acid | shares compounds with Hep lipid drop;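 active = cytotoxicity above 50% in each of four replicates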;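 note: compound exposure lasted overnight at 37 °C before the ATP read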
Large screens that a line does not name were inactive (follow-up assays come after a bar, where shown).

O=C(NCCc1cccnc1)c1cc(COc2ccc(F)cc2F)on1	Hep lipid drop 95 | Hep lipid conf inactive | AML12 cytotox inactive
C=CCOc1ccc(-c2nc3c(c(=O)[nH]c(=O)n3Cc3ccccc3)n2CCCOC)cc1	Hep lipid drop 56 | Hep lipid conf 65 | AML12 cytotox inactive | AML12 tox ATP inactive
Cn1c(-c2sc3ccccc3c2Cl)n[nH]c1=S	none
COCC(C)n1c(C)cc(C(=O)COC(=O)CNC(=O)c2ccccc2)c1C (configuration not stated)	none
COc1cc(-c2ccc(NC(=O)NC3CC3)c(OC)c2)ccc1NC(=O)NC1CC1	none
COc1ccccc1CC(=O)NC1CCCCCC1	none (no result: Hep lipid drop)
COC(=O)N/N=C/c1cc(Br)ccc1O	none
CS(=O)(=O)N(Cc1ccc(Cl)cc1)c1ccc(C(=O)N/N=C/c2cc3ccccc3nc2Cl)cc1	Hep lipid drop 64 | Hep lipid conf 106 | AML12 cytotox inactive | AML12 tox ATP inactive
Cc1ccc(CNC(=O)N2CCN(C)CC2)cc1	none
COc1ccc(NC(=O)COC(=O)/C=C/C(=O)OCC(=O)Nc2ccc(OC)c(Cl)c2)cc1Cl	Hep lipid drop 63 | Hep lipid conf inactive | AML12 cytotox inactive
O=C(COC(=O)c1cc[n+]([O-])cc1)Nc1ccc(SC(F)F)cc1	none
COc1ccc2nc(SCC(=O)Nc3cc(C)on3)[nH]c2c1	none
CCOC(=O)c1c(C)[nH]c(N=Nc2ccccc2C)c1C	Hep lipid drop 68 | Hep lipid conf 106 | AML12 cytotox inactive | AML12 tox ATP inactive
Cc1sc2ncnc(OCC(=O)N3CCN(C(=O)c4ccco4)CC3)c2c1C	none
CCOc1ccc(C(=O)OCC(=O)Nc2ccc(SC(F)F)cc2)cc1OCC	Hep lipid drop 51 | Hep lipid conf 72 | AML12 cytotox inactive
COc1ccc(C[C@H]2CN3C(=NC[C@H]3Cc3ccccc3)N2CCNC(=O)c2ccc(C)c(Br)c2)cc1	MrgX1 antag -5.1, Hep lipid drop 54 | Hep lipid conf inactive | AML12 cytotox inactive
CCOc1ccc(CCNC(=O)Cn2ncn3nc(-c4ccc(OC)cc4)cc3c2=O)cc1OCC	Hep lipid drop 85 | Hep lipid conf 101 | AML12 cytotox inactive | AML12 tox ATP inactive
Cc1ccc(NC(=O)CN(C)CC(=O)Nc2ccc(N3CCOCC3)cc2)c(C)c1	Hep lipid drop 53 | Hep lipid conf 84 | AML12 cytotox inactive
CC(Sc1nnc(Nc2ccccc2)s1)C(=O)Nc1nc(-c2ccccc2)cs1 (configuration not stated)	Hep lipid drop 54 | Hep lipid conf 96 | AML12 cytotox inactive | AML12 tox ATP inactive
CC(=O)N1c2ccc(S(=O)(=O)N3CCCCC3)cc2CC1C(=O)Nc1ccc(F)cc1C (configuration not stated)	none
CCOC(=O)N1CCN(S(=O)(=O)c2ccc(C(=O)N(CCCN(C)C)c3nc4c(C)c(C)ccc4s3)cc2)CC1	none (no result: Hep lipid drop)
COc1ccc(NS(=O)(=O)c2ccc3c(c2)CCN3C(=O)CCC(=O)O)cc1OC	none
COc1ccccc1CNC(=O)CNC(=O)c1sc2ccccc2c1Cl	none
CC1CCCN(C(=O)COc2ccc(Nc3ccccc3)cc2)C1 (configuration not stated)	none
CCOc1cc2c(cc1OCC)C(c1ccccc1OC)OC(=O)C2 (configuration not stated)	Hep lipid drop 51 | Hep lipid conf 79 | AML12 cytotox inactive | AML12 tox ATP inactive
COc1cc2ncnc(NCc3cccs3)c2cc1OC	Hep lipid drop 52 | Hep lipid conf 62 | AML12 cytotox 15
Cc1ccc(-n2nc3c(=O)n(C(C)C(=O)NCCC4=CCCCC4)nc(C)c3c2C)cc1 (configuration not stated)	Hep lipid drop 58 | Hep lipid conf 83 | AML12 cytotox inactive | AML12 tox ATP inactive
COC(=O)CN(C)C(=O)c1ccc(OC2CCN(S(=O)(=O)N(C)C)CC2)cc1	none
Nc1cc(Nc2ccccc2)c2nonc2c1[N+](=O)[O-]	Hep lipid drop 101 | Hep lipid conf 110 | AML12 cytotox inactive | AML12 tox ATP inactive
COc1ccc(-c2cnc(SCC(=O)Nc3nc(C(C)(C)C)cs3)n2Cc2ccco2)cc1	Hep lipid drop 64 | Hep lipid conf 94 | AML12 cytotox inactive | AML12 tox ATP inactive
CC(C)Oc1ccc(C(=O)NCCCNC(=O)c2ccccn2)cc1	none
CCOc1cc(Br)c(CC(=O)NC2CCCCCC2)cc1OCC	Hep lipid drop 116 | Hep lipid conf 108 | AML12 cytotox inactive | AML12 tox ATP inactive
CCOc1ccc(CCNC(=O)CS(=O)Cc2nc(-c3ccc(OC)c(OC)c3)oc2C)cc1OCC (configuration not stated)	Hep lipid drop 58 | Hep lipid conf 74 | AML12 cytotox inactive | AML12 tox ATP inactive
COc1ccccc1/C=N\Nc1ccccc1[N+](=O)[O-]	Hep lipid drop 165 | Hep lipid conf 63 | AML12 cytotox inactive
O=C(NCCS(=O)(=O)N1CCCCC1)c1ccc2c(c1)OCO2	none (no result: Hep lipid drop)
O=C(CCn1c(=O)sc2ccccc21)NCc1ccc2c(c1)OCO2	none
CCN(CC)S(=O)(=O)c1ccc(OC)nc1	none (no result: Hep lipid drop)
CCCOc1ccc(/C=N/Nc2ccccc2[N+](=O)[O-])c(O)c1	Hep lipid drop 56 | Hep lipid conf inactive | AML12 cytotox inactive
COc1ccc(NC(=O)NC23CC4(C)CC(C)(CC(C)(C4)C2)C3)cc1OC	none
CCCCCc1cc(=O)oc2c(C(CCN3CCCC(C)C3)c3ccc(N(C)C)cc3)c(OC)cc(OC)c12 (configuration not stated)	Hep lipid drop 62 | Hep lipid conf inactive | AML12 cytotox inactive
Cc1ccc(C)c(NC(=O)Cn2cc(C(=O)C3CC3)c3ccccc32)c1	Hep lipid drop 75 | Hep lipid conf 94 | AML12 cytotox inactive | AML12 tox ATP inactive

Compound activity from PubChem.
